Laboratory results: ChEMBL document CHEMBL5357066, “Development of Novel Membrane Disrupting Lipoguanidine Compounds Sensitizing Gram-Negative Bacteria to Antibiotics” (ACS Med Chem Lett, 2024)

Columns and labels:
Acinetobacter baumannii [1] = experiment: Synergistic antibacterial activity against Acinetobacter baumannii ATCC 17978 assessed as rifampicin MIC at 30 microg/ml incubated for overnight by microbroth dilution checkerboard assay; assay type: functional; settings: dose 30 µg/ml
Acinetobacter baumannii [2] = experiment: Synergistic antibacterial activity against Acinetobacter baumannii AYE assessed as rifampicin MIC at 30 microg/ml incubated for overnight by microbroth dilution checkerboard assay; assay type: functional; settings: dose 30 µg/ml
Klebsiella pneumoniae [3] = experiment: Synergistic antibacterial activity against Klebsiella pneumoniae NCTC 13368 assessed as rifampicin MIC at 30 microg/ml incubated for overnight by microbroth dilution checkerboard assay; assay type: functional; settings: dose 30 µg/ml
Pseudomonas aeruginosa [4] = experiment: Synergistic antibacterial activity against Pseudomonas aeruginosa NCTC 13437 assessed as rifampicin MIC at 30 microg/ml incubated for overnight by microbroth dilution checkerboard assay; assay type: functional; settings: dose 30 µg/ml
Summary of the method: (§1)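 Fixed-concentration combination MIC in TSB. The first agent was set in a two-fold dilution series (100 µL/well), then 50 µL/well of the second agent at a fixed concentration was added; PMBN was fixed at 30 µg/mL. Bacteria at OD 0.02 (50 µL) went into 150 µL of compounds, overnight at 37 °C. MIC was the lowest concentration without visible growth (<0.1 OD600).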

Escherichia coli [5] = experiment: Synergistic antibacterial activity against Escherichia coli NCTC 12923 assessed as rifampicin MIC at 30 microg/ml incubated for overnight by microbroth dilution checkerboard assay; assay type: functional; settings: dose 30 µg/ml
Pseudomonas aeruginosa [6] = experiment: Synergistic antibacterial activity against Pseudomonas aeruginosa PAO1 assessed as rifampicin MIC at 30 microg/ml incubated for overnight by microbroth dilution checkerboard assay; assay type: functional; settings: dose 30 µg/ml; summary of the method: as §1
Klebsiella pneumoniae [7] = experiment: Synergistic antibacterial activity against Klebsiella pneumoniae M6 assessed as rifampicin MIC at 30 microg/ml incubated for overnight by microbroth dilution checkerboard assay; assay type: functional; settings: dose 30 µg/ml
Acinetobacter baumannii [8] = experiment: Synergistic antibacterial activity against Acinetobacter baumannii AYE assessed as rifampicin MIC at <=0.25 times MIC incubated for overnight by microbroth dilution checkerboard assay; assay type: functional
Summary of the method: (§2)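 Checkerboard microdilution under MIC conditions (TSB, overnight, 37 °C). Two-fold series of each agent were combined on one plate before bacteria were added, and single-agent MICs were measured on the same plate. FIC = sum of combination MIC/alone MIC for each agent, taken from the most synergistic well. Three independent repeats, mean ± SD. ≤0.5 was taken as strong synergy and 0.5–<1 as weak.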

Pseudomonas aeruginosa [9] = experiment: Antibacterial activity against Pseudomonas aeruginosa NCTC 13437 assessed as bacterial growth inhibition incubated for overnight by microbroth dilution method; assay type: functional
Summary of the method: (§3)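 Broth microdilution in Tryptic Soy Broth. DMSO stocks were diluted in TSB as 2-fold series. Overnight TSB cultures were back-diluted to OD 0.01 and mixed 1:1 with compound. Incubation was overnight at 37 °C. MIC was the lowest concentration without visible growth (<0.1 OD600). DMSO vehicle was checked at equivalent concentrations.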

Klebsiella pneumoniae [10] = experiment: Synergistic antibacterial activity against […] Klebsiella pneumoniae M6 assessed as rifampicin MIC at <=0.25 times MIC incubated for overnight by microbroth dilution checkerboard assay; assay type: functional
Summary of the method: (§4)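 Checkerboard run under the MIC conditions (TSB, overnight, 37 °C). Antibiotic and lipoguanidine 2-fold series were combined on one plate before bacteria were added. Growth/no-growth was scored as for the MIC (<0.1 OD600). Single-agent MICs were measured on the same plates. Three independent repeats were done.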

Acinetobacter baumannii [11] = experiment: Synergistic antibacterial activity against Acinetobacter baumannii AYE assessed as fold change in rifampicin MIC at <=0.25 times MIC incubated for overnight by microbroth dilution checkerboard assay relative to rifampicin alone; assay type: functional; summary of the method: as §2
Klebsiella pneumoniae [12] = experiment: Antibacterial activity against Klebsiella pneumoniae M6 assessed as bacterial growth inhibition incubated for overnight by microbroth dilution method
Klebsiella pneumoniae [13] = experiment: Synergistic antibacterial activity against Klebsiella pneumoniae NCTC 13368 assessed as fold change in rifampicin MIC at <=0.25 times MIC incubated for overnight by microbroth dilution checkerboard assay relative to rifampicin alone; assay type: functional; summary of the method: as §4
Acinetobacter baumannii [14] = experiment: Synergistic antibacterial activity against Acinetobacter baumannii ATCC 17978 assessed as rifampicin MIC at <=0.25 times MIC incubated for overnight by microbroth dilution checkerboard assay; assay type: functional; summary of the method: as §2
Klebsiella pneumoniae [15] = experiment: Antibacterial activity against ESBL Klebsiella pneumoniae NCTC 13368 assessed as bacterial growth inhibition incubated for overnight by microbroth dilution method
Klebsiella pneumoniae [16] = experiment: Synergistic antibacterial activity against Klebsiella pneumoniae NCTC 13368 assessed as rifampicin MIC at <=0.25 times MIC incubated for overnight by microbroth dilution checkerboard assay; assay type: functional; summary of the method: as §2
Escherichia coli [17] = experiment: Synergistic antibacterial activity against Escherichia coli NCTC 12923 assessed as rifampicin MIC at <=0.25 times MIC incubated for overnight by microbroth dilution checkerboard assay; assay type: functional; summary of the method: as §2
Pseudomonas aeruginosa [18] = experiment: Synergistic antibacterial activity against Pseudomonas aeruginosa PAO1 assessed as fold change in rifampicin MIC at <=0.25 times MIC incubated for overnight by microbroth dilution checkerboard assay relative to rifampicin alone; assay type: functional
Summary of the method: (§5)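 Checkerboard microdilution in Tryptic Soy Broth, run like the MIC assay. Overnight TSB cultures were back-diluted to OD 0.01 and added 1:1 to the combined two-fold series of both agents, then incubated overnight at 37 °C. Growth/no-growth was called at <0.1 OD600. MICs alone were read on the same plates. FIC index came from the most synergistic well; three independent repeats, mean ± SD.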

Escherichia coli [19] = experiment: Synergistic antibacterial activity against Escherichia coli NCTC 12923 assessed as fold change in rifampicin MIC at <=0.25 times MIC incubated for overnight by microbroth dilution checkerboard assay relative to rifampicin alone; assay type: functional; summary of the method: as §2
Pseudomonas aeruginosa [20] = experiment: Synergistic antibacterial activity against Pseudomonas aeruginosa NCTC 13437 assessed as fold change in rifampicin MIC at <=0.25 times MIC incubated for overnight by microbroth dilution checkerboard assay relative to rifampicin alone; assay type: functional; summary of the method: as §5
Klebsiella pneumoniae [21] = experiment: Synergistic antibacterial activity against […] Klebsiella pneumoniae M6 assessed as fold change in rifampicin MIC at <=0.25 times MIC incubated for overnight by microbroth dilution checkerboard assay relative to rifampicin alone; assay type: functional; summary of the method: as §4
Acinetobacter baumannii [22] = experiment: Synergistic antibacterial activity against Acinetobacter baumannii ATCC 17978 assessed as fold change in rifampicin MIC at <=0.25 times MIC incubated for overnight by microbroth dilution checkerboard assay relative to rifampicin alone; assay type: functional; summary of the method: as §2
Acinetobacter baumannii [23] = experiment: Antibacterial activity against Acinetobacter baumannii ATCC 17978 assessed as bacterial growth inhibition incubated for overnight by microbroth dilution method; assay type: functional; summary of the method: as §3
Pseudomonas aeruginosa [24] = experiment: Synergistic antibacterial activity against Pseudomonas aeruginosa NCTC 13437 assessed as rifampicin MIC at <=0.25 times MIC incubated for overnight by microbroth dilution checkerboard assay; assay type: functional; summary of the method: as §5
Acinetobacter baumannii [25] = experiment: Antibacterial activity against Acinetobacter baumannii AYE assessed as bacterial growth inhibition incubated for overnight by microbroth dilution method; assay type: functional; summary of the method: as §3
Pseudomonas aeruginosa [26] = experiment: Synergistic antibacterial activity against Pseudomonas aeruginosa PAO1 assessed as rifampicin MIC at <=0.25 times MIC incubated for overnight by microbroth dilution checkerboard assay; assay type: functional; summary of the method: as §5
Pseudomonas aeruginosa [27] = experiment: Antibacterial activity against Pseudomonas aeruginosa PAO1 assessed as bacterial growth inhibition incubated for overnight by microbroth dilution method; assay type: functional; summary of the method: as §3
Escherichia coli [28] = experiment: Antibacterial activity against Escherichia coli NCTC 12923 assessed as bacterial growth inhibition incubated for overnight by microbroth dilution method; assay type: functional; summary of the method: as §3

**Q.** For `CC(C)C[C@@H]1NC(=O)[C@@H](Cc2ccccc2)NC(=O)[C@H](CCN)NC(=O)[C@@H](NC(=O)[C@H](CCN)NC(=O)[C@@H](N)[C@@H](C)O)CCNC(=O)[C@H]([C@@H](C)O)NC(=O)[C@@H](CCN)NC(=O)[C@H](CCN)NC1=O`, which MIC (Acinetobacter baumannii [1]) is on record?
**A.** Its MIC is no more than 0.125 µg/mL.

**Q.** What about the MIC (Acinetobacter baumannii [2]) of the same molecule?
**A.** The MIC was 0.25 µg/mL.

**Q.** And the MIC (Klebsiella pneumoniae [3])?
**A.** Its MIC is 1 µg/mL.

**Q.** What about the MIC (Pseudomonas aeruginosa [4]) of the same molecule?
**A.** Its MIC is no more than 0.125 µg/mL.

**Q.** And the MIC (Escherichia coli [5])?
**A.** The MIC was no more than 0.125 µg/mL.

**Q.** And the MIC (Pseudomonas aeruginosa [6])?
**A.** Its MIC is no more than 0.125 µg/mL.

**Q.** And the MIC (Klebsiella pneumoniae [7])?
**A.** Its MIC is 0.5 µg/mL.

**Q.** How did the MIC (Acinetobacter baumannii [8]) turn out when `NCCCCN=C(N)N` [AGMATINE] was run?
**A.** The MIC was 16 µg/mL.

**Q.** What about the MIC (Pseudomonas aeruginosa [9]) of the same molecule?
**A.** The MIC was greater than 128 µg/mL.

**Q.** And the MIC (Klebsiella pneumoniae [10])?
**A.** Its MIC is 32 µg/mL.

**Q.** What about the “fold change (FC)” value (Acinetobacter baumannii [11]) of the same molecule?
**A.** Its value is 0.

**Q.** And the MIC (Klebsiella pneumoniae [12])?
**A.** Its MIC is greater than 128 µg/mL.

**Q.** And the “fold change (FC)” value (Klebsiella pneumoniae [13])?
**A.** The value was 0.

**Q.** And the MIC (Acinetobacter baumannii [14])?
**A.** The MIC was 4 µg/mL.

**Q.** What about the MIC (Klebsiella pneumoniae [15]) of the same molecule?
**A.** Its MIC is greater than 128 µg/mL.

**Q.** What about the MIC (Klebsiella pneumoniae [16]) of the same molecule?
**A.** The MIC was 32 µg/mL.

**Q.** What about the MIC (Escherichia coli [17]) of the same molecule?
**A.** The MIC was 32 µg/mL.

**Q.** And the “fold change (FC)” value (Pseudomonas aeruginosa [18])?
**A.** The value was 0.

**Q.** What about the “fold change (FC)” value (Escherichia coli [19]) of the same molecule?
**A.** Its value is 0.

**Q.** What about the “fold change (FC)” value (Pseudomonas aeruginosa [20]) of the same molecule?
**A.** The value was 0.

**Q.** What about the “fold change (FC)” value (Klebsiella pneumoniae [21]) of the same molecule?
**A.** The value was 0.

**Q.** What about the “fold change (FC)” value (Acinetobacter baumannii [22]) of the same molecule?
**A.** Its value is 0.

**Q.** What about the MIC (Acinetobacter baumannii [23]) of the same molecule?
**A.** The MIC was greater than 128 µg/mL.

**Q.** What about the MIC (Pseudomonas aeruginosa [24]) of the same molecule?
**A.** Its MIC is 32 µg/mL.

**Q.** What about the MIC (Acinetobacter baumannii [25]) of the same molecule?
**A.** Its MIC is greater than 128 µg/mL.

**Q.** And the MIC (Pseudomonas aeruginosa [26])?
**A.** Its MIC is 32 µg/mL.

**Q.** And the MIC (Pseudomonas aeruginosa [27])?
**A.** Its MIC is greater than 128 µg/mL.

**Q.** And the MIC (Escherichia coli [28])?
**A.** The MIC was greater than 128 µg/mL.
